Results reported in ChEMBL document CHEMBL2069262, “Stimulation of Glucose-Dependent Insulin Secretion by a Potent, Selective sst3 Antagonist” (ACS Med Chem Lett, 2012).
Active and inactive are the calls of the source. The calls are words filed in the database; no cut-off is given here.

Columns and labels:
[1] = target: T1, Somatostatin receptor type 3 (Homo sapiens, UniProt P32745); assay: Displacement of [125I]SS-14 from human SST3 receptor expressed in CHO cells after 60 mins by scintillation counting; assay type: cell-based
[2] = target: T1, Somatostatin receptor type 3; assay type: functional, cell-based, CHO
[3] = Half life in C57BL/6N mouse at 1 mg/kg, iv and 2 mg/kg, po; assay type: ADME, organism-based; settings: in vivo
[4] = Oral bioavailability in C57BL/6N mouse at 2 mg/kg; assay type: ADME, organism-based; settings: in vivo
[5] = Clearance in C57BL/6N mouse at 1 mg/kg, iv and 2 mg/kg, po; assay type: ADME, organism-based; settings: in vivo
[6] = Volume of distribution at steady state in C57BL/6N mouse at 1 mg/kg, iv and 2 mg/kg, po; assay type: ADME, organism-based; settings: in vivo, read-out: Vdss
[7] = Cmax in C57BL/6N mouse at 2 mg/kg, po; assay type: ADME, organism-based; parameters: dose 2 mg/kg, route oral; settings: in vivo
[8] = target: Voltage-gated L-type calcium channel (Homo sapiens, UniProt Q13936+Q13698+Q01668+O60840); assay: Binding affinity to L-type calcium channel
[9] = system: Mus musculus; assay: Dose normalized AUC in C57BL/6N mouse at 2 mg/kg, po; assay type: ADME, organism-based; parameters: dose 2 mg/kg, route oral; settings: in vivo
[10] = target: Voltage-gated inwardly rectifying potassium channel KCNH2 (Homo sapiens, UniProt Q12809); assay: Displacement of [35S]MK499 from human Erg expressed in HEK293 cells after 60 mins by scintillation counting; assay type: cell-based
[11] = Activation of glucose-stimulated insulin secretion in C57BL/6J mouse pancreatic islets at 10 nM after 1 hr by ELISA in presence of 16 mM glucose relative to DMSO; assay type: functional; settings: Pancreatic islet
Method in brief: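 Pancreatic islets were isolated from normal C57BL/6J mice. Insulin secretion was measured at 2 and 16 mM glucose. Treatments were test agent at 10 μM, octreotide at 50 nM, the two combined, DMSO as negative control and GLP-1 at 10 nM as positive control. n = 4.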

T1 sequence (P32745 whole entry): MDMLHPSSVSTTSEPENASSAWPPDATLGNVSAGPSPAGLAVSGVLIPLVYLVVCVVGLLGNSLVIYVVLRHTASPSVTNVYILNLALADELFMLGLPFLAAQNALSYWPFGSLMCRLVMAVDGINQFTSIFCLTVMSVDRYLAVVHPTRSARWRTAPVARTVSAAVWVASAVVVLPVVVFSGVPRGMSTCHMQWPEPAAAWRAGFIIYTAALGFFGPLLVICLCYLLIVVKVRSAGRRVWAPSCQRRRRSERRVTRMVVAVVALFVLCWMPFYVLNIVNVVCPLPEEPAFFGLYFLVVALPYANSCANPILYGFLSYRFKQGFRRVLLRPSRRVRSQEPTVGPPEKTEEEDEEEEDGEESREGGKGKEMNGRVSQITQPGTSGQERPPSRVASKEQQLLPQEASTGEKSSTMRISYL
Chain of Voltage-gated inwardly rectifying potassium channel KCNH2 (Q12809 whole entry): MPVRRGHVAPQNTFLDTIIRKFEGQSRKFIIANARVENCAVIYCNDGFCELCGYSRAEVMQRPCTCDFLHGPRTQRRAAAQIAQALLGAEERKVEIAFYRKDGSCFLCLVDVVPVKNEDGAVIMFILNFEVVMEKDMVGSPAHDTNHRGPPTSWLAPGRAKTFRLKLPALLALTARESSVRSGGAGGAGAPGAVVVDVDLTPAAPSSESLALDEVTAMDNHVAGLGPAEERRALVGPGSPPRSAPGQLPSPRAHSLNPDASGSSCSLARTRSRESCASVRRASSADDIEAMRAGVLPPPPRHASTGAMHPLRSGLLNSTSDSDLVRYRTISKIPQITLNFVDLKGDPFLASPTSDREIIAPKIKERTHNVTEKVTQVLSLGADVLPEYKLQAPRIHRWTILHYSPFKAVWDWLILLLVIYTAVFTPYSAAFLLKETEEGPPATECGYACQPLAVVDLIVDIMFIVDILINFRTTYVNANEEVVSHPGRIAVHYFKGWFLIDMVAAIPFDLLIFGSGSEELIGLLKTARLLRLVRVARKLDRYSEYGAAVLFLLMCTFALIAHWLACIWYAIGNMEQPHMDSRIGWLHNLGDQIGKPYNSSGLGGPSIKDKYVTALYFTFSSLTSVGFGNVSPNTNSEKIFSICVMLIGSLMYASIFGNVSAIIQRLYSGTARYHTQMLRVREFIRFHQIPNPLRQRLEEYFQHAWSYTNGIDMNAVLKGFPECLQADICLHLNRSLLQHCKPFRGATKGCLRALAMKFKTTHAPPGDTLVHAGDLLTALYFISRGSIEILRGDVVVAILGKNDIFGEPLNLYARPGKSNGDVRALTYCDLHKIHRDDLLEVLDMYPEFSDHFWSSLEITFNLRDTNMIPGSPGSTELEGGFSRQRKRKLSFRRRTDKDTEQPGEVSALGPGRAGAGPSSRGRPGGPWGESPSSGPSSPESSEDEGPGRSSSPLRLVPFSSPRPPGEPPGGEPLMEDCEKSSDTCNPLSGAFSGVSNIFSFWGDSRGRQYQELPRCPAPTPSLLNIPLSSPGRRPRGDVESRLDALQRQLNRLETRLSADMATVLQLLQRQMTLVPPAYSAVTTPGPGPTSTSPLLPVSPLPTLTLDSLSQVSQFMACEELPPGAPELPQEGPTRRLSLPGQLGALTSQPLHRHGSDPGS

Structure (SMILES)	IC50 [1]	IC50 [2]	IC50 [10]	further results
[O-][S+]1CCC(C2N[C@@H](c3nc(-c4ccccc4)c[nH]3)Cc3c2[nH]c2ccccc32)CC1 (single isomer, unassigned; isomer 1)	220 nM	380 nM		
CCOCC1(COCC)N[C@@H](c2nc(-c3ccccc3)c[nH]2)Cc2c1[nH]c1ccccc21				half-life [3]: 32.4 min; bioavailability [4]: 4%; clearance [5]: 31 mL/min/kg; Vd [6]: 0.7 L/kg; Cmax [7]: 130 nM; IC50 [8]: 1526 nM; AUC/dose [9]: 0.06 µM·h/mg
O=S1(=O)CCC(C2N[C@@H](c3nc(-c4ccccc4)c[nH]3)Cc3c2[nH]c2ccccc32)CC1 (stereo partly drawn)	120 nM	290 nM	100 nM	
CC(C)(C)OC(=O)N1CCC(C2N[C@@H](c3nc(-c4ccccc4)c[nH]3)Cc3c2[nH]c2ccccc32)CC1 (stereo partly drawn)	7 nM	1000 nM		
c1ccc(-c2c[nH]c([C@H]3Cc4c([nH]c5ccccc45)C(C4CCNCC4)N3)n2)cc1 (stereo partly drawn)	63 nM	220 nM		
CC[C@H](C)[C@H](NC(=O)[C@H](Cc1ccccc1)NC(=O)[C@H](CCC(=O)O)NC(=O)[C@H](CCCCN)NC(=O)[C@H](C)NC(=O)[C@H](C)NC(=O)[C@H](CCC(N)=O)NC(=O)CNC(=O)[C@H](CCC(=O)O)NC(=O)[C@H](CC(C)C)NC(=O)[C@H](Cc1ccc(O)cc1)NC(=O)[C@H](CO)NC(=O)[C@H](CO)NC(=O)[C@@H](NC(=O)[C@H](CC(=O)O)NC(=O)[C@H](CO)NC(=O)[C@@H](NC(=O)[C@H](Cc1ccccc1)NC(=O)[C@@H](NC(=O)CNC(=O)[C@H](CCC(=O)O)NC(=O)[C@H](C)N[C@@H](Cc1cnc[nH]1)C(=O)O)[C@@H](C)O)[C@H](C)O)C(C)C)C(=O)N[C@@H](C)C(=O)N[C@@H](Cc1c[nH]c2ccccc12)C(=O)N[C@@H](CC(C)C)C(=O)N[C@H](C(=O)N[C@@H](CCCCN)C(=O)NCC(=O)N[C@@H](CCCNC(=N)N)C(N)=O)C(C)C				Activity [11]: Active
c1ccc(-c2c[nH]c([C@H]3Cc4c([nH]c5ccccc45)C(C4CCSCC4)N3)n2)cc1 (stereo partly drawn)	1.7 nM	10 nM	120 nM	
COC(=O)N1CCC(C2N[C@@H](c3nc(-c4ccccc4)c[nH]3)Cc3c2[nH]c2ccccc32)CC1 (stereo partly drawn)	4 nM	66 nM	700 nM	
